Test results from ChEMBL document CHEMBL3792345, “Isoquinoline-1,3-diones as Selective Inhibitors of Tyrosyl DNA Phosphodiesterase II (TDP2)” (J Med Chem, 2016).
The source made the active and inactive calls.

Experiments:
[1] = molecular target: T1, Tyrosyl-DNA phosphodiesterase 2 (Homo sapiens, UniProt O95551); assay: Inhibition of human TDP2 expressed in DT40 cells (TDP2-knockout) using 18-mer single stranded oligonucleotide DNA as substrate incubated for 15 mins by PAGE assay
T1 sequence (O95551 whole entry): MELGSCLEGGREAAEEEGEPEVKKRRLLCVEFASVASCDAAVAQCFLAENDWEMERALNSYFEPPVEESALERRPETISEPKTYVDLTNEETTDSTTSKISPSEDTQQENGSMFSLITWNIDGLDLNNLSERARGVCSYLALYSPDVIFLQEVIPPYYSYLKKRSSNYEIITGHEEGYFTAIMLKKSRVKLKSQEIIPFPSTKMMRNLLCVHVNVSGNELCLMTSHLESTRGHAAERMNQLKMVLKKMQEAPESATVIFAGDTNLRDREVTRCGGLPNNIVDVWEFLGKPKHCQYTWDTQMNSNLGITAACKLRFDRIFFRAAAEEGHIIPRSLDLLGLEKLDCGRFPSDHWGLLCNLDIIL
Summary of the method: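 Extract from 1 × 10⁷ TDP2−/− DT40 cells complemented with human TDP2, prepared as the TDP1 extracts. 1 nM TY18 substrate (α³²P-cordycepin-3′-labelled 18-mer) with 5 μg/mL extract ± inhibitor, 15 min at room temperature. Products resolved on gel.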

[2] = molecular target: T1, Tyrosyl-DNA phosphodiesterase 2; assay: Inhibition of recombinant human TDP2 using 18-mer single stranded oligonucleotide DNA as substrate incubated for 15 mins by PAGE assay
Summary of the method: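 1 nM TY18 substrate (α³²P-cordycepin-3′-labelled 18-mer ssDNA) with 25 pM recombinant human TDP2, 15 min at room temperature in LMP2 buffer (pH 7.5, 5 mM MgCl₂). Dose–response at 1.4, 4.1, 12.3, 37, 111 μM, resolved on gels. IC50 is mean ± SD of at least three independent experiments.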

[3] = molecular target: T2, Tyrosyl-DNA phosphodiesterase 1 (Homo sapiens, UniProt Q9NUW8); assay: Inhibition of recombinant TDP1 (unknown origin) using 5'-[32P]-labeled single stranded oligonucleotide DNA containing 3'-phophotyrosine (N14Y) as substrate at 111 uM incubated for 15 mins by PAGE assay
T2 sequence (Q9NUW8 whole entry): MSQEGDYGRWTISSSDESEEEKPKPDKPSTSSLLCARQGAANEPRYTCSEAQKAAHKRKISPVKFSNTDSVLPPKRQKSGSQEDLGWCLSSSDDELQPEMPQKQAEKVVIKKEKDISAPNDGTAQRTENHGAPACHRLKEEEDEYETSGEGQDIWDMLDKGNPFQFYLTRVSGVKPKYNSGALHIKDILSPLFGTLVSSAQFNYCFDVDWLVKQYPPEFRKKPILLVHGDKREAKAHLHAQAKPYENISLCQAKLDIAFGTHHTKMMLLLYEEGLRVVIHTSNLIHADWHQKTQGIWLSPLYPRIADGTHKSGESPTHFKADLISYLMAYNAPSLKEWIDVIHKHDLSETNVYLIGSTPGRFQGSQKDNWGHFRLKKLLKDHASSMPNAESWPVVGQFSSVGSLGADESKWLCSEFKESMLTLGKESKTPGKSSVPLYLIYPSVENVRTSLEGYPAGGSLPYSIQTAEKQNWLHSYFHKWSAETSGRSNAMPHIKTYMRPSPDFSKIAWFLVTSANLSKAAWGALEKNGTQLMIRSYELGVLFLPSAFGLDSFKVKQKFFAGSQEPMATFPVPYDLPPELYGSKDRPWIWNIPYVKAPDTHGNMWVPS

Gallus gallus = species on record: Gallus gallus; assay: Potentiation of ETP-induced cytotoxicity against chicken DT40 knockout cells expressing human TDP2 after 72 hrs by ATPlite assay; format: functional, cell-based
Summary of the method: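 DT40 cells lacking endogenous TDP2 and complemented with human TDP2, following an earlier protocol. CC90 is the concentration killing 90% of cells, measured without etoposide. For synergy, the compound was combined with different etoposide concentrations.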

[4] = Cytotoxicity against chicken DT40 knockout cells expressing human TDP2 after 72 hrs by ATPlite assay; format: functional; conditions: Gallus gallus, DT40, 72 h
Summary of the method: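 DT40 cells lacking endogenous TDP2 and complemented with human TDP2, following an earlier protocol. For synergy, the compound was combined with different etoposide concentrations.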

[5] = molecular target: T2, Tyrosyl-DNA phosphodiesterase 1; assay: Inhibition of human TDP1 expressed in DT40 cells (TDP1-knockout) using N14Y single stranded oligonucleotide DNA as substrate incubated for 15 mins by PAGE assay
[6] = molecular target: T2, Tyrosyl-DNA phosphodiesterase 1; assay: Inhibition of recombinant TDP1 (unknown origin) using 5'-[32P]-labeled single stranded oligonucleotide DNA containing 3'-phophotyrosine (N14Y) as substrate incubated for 15 mins by PAGE assay

Row | SMILES | IC50 [1] [µM] | IC50 [2] [µM] | inhibition [3] | Activity (Gallus gallus) | CC90 [4] [µM] | IC50 [5] [µM] | IC50 [6] [µM]
1 | O=C1Cc2cc(-c3ccc(C(F)(F)F)cc3)ccc2C(=O)N1 | 2.7 | 3.2 | inactive | – | – | – | –
2 | O=C1NC(=O)c2ccc(-c3ccco3)c3cccc1c23 | – | > 111 | inactive | – | – | – | –
3 | O=C1Cc2cc(C(=O)c3cccc([N+](=O)[O-])c3)ccc2C(=O)N1 | – | 11 | inactive | – | – | – | –
4 | CCOC(=O)C1C(=O)NC(=O)c2ccc(Br)cc21 (configuration not stated) | – | 14 | inactive | – | – | – | –
5 | O=C1Cc2cc(-c3ccc(F)c(Cl)c3)ccc2C(=O)N1 | 5.3 | 4.1 | inactive | – | – | – | –
6 | CS(=O)(=O)Nc1cccc(-c2ccc3c(c2)C(=O)NC(=O)C3)c1 | – | 4.5 | inactive | – | – | – | –
7 | O=C1Cc2ccccc2C(=O)N1 | – | 25 | inactive | – | – | – | –
8 | CC(=O)c1cccc(-c2ccc3c(c2)CC(=O)NC3=O)c1 | 15 | 5.5 | inactive | – | – | – | –
9 | O=C1Cc2cc(Br)ccc2C(=O)N1 | – | 11 | inactive | – | – | – | –
10 | O=c1[nH]c(=O)c2ccc(-c3ccccc3)cc2[nH]1 | – | > 111 | inactive | – | – | – | –
11 | O=C1Cc2cc(-c3nc4ccccc4s3)ccc2C(=O)N1 | 11 | 5.1 | inactive | inactive | 12 | – | –
12 | O=C1Cc2ccc(-c3cccc(O)c3)cc2C(=O)N1 | – | 15 | inactive | – | – | – | –
13 | CC(=O)Nc1c2c(nn1-c1ccccc1)CC(=O)NC2=O | – | > 111 | inactive | – | – | – | –
14 | O=C1Cc2cc(-c3ccco3)ccc2C(=O)N1 | 25 | 10 | – | inactive | – | > 111 | > 111
15 | NC(=O)c1cccc(-c2ccc3c(c2)CC(=O)NC3=O)c1 | – | 16 | inactive | – | – | – | –
16 | O=C1Cc2ccc(C(=O)O)cc2C(=O)N1 | 5.2 | 3 | inactive | inactive | > 50 | – | –
17 | O=C1Cc2cc(-c3cccc([N+](=O)[O-])c3)ccc2C(=O)N1 | 25 | 10 | inactive | – | – | – | –
18 | O=C1Cc2cc(-c3ccc(C(=O)O)cc3)ccc2C(=O)N1 | – | 30 | inactive | – | – | – | –
19 | COc1ccc(-c2ccc3c(c2)CC(=O)NC3=O)cc1F | 4.3 | 3 | inactive | – | – | – | –
20 | O=C1Cc2cc(I)ccc2C(=O)N1 | 9.3 | 7.6 | inactive | inactive | 9.5 | – | –
21 | O=C1Cc2cc(-c3cccc(O)c3)ccc2C(=O)N1 | 35 | 13 | inactive | – | – | – | –
22 | O=C1Cc2cc(-c3cccc(C(=O)O)c3)ccc2C(=O)N1 | 42 | 21 | inactive | – | – | – | –

Row | SMILES | IC50 [1] [µM] | IC50 [2] [µM] | inhibition [3] | Activity (Gallus gallus) | CC90 [4] [µM] | IC50 [5] [µM] | IC50 [6] [µM]
23 | O=C1Cc2cc(C(F)(F)F)ccc2C(=O)N1 | 3.5 | 7 | inactive | – | – | – | –
24 | O=C1Cc2ccc(-c3cccc(Cl)c3)cc2C(=O)N1 | 3.2 | 1.7 | inactive | – | – | – | –
25 | O=C1Cc2c(Br)cccc2C(=O)N1 | – | > 37 | inactive | – | – | – | –
26 | O=C1Cc2c(cccc2-c2ccco2)C(=O)N1 | – | > 111 | inactive | – | – | – | –
27 | O=C1Cc2cc(-c3cccc(-c4ccccc4)c3)ccc2C(=O)N1 | – | > 111 | inactive | – | – | – | –
28 | O=C1Cc2cc(-c3cnc4ccccc4c3)ccc2C(=O)N1 | > 111 | 9.3 | inactive | – | – | – | –
29 | O=C1NC(=O)c2ccc(Br)c3cccc1c23 | – | > 111 | inactive | – | – | – | –
30 | O=C1Cc2cc(-c3ccco3)ccc2C(=O)N1O | – | > 111 | – | – | – | – | > 111
31 | O=C1Cc2cc(-c3ccccc3)ccc2C(=O)N1 | > 111 | 23 | inactive | – | – | – | –
32 | O=C1Cc2ccc(-c3cccnc3)cc2C(=O)N1 | – | 20 | inactive | – | – | – | –
33 | CS(=O)(=O)Nc1ccc(-c2ccc3c(c2)CC(=O)NC3=O)cc1 | 2.2 | 1.9 | inactive | – | – | – | –
34 | O=C1Cc2ccc(-c3ccco3)cc2C(=O)N1 | 50 | 13 | inactive | – | – | – | –
35 | O=C1Cc2ccc(C(=O)c3cccc([N+](=O)[O-])c3)cc2C(=O)N1 | – | 5.4 | inactive | – | – | – | –
36 | O=C1Cc2cc([N+](=O)[O-])ccc2C(=O)N1 | – | 19 | inactive | – | – | – | –
37 | O=C1Cc2ccc(-c3ccco3)cc2C(=O)N1O | – | > 111 | inactive | – | – | – | –
38 | O=C1Cc2ccc(-c3cccc([N+](=O)[O-])c3)cc2C(=O)N1 | – | 11 | inactive | – | – | – | –
39 | O=C1Cc2cc(-c3cccnc3)ccc2C(=O)N1 | 23 | 16 | inactive | – | – | – | –
40 | O=C1Cc2cc(-c3ccccc3C(=O)O)ccc2C(=O)N1 | – | > 111 | inactive | – | – | – | –
41 | CS(=O)(=O)Nc1cccc(-c2ccc3c(c2)CC(=O)NC3=O)c1 | 25 | 18 | inactive | – | – | – | –
42 | Nc1c2c(nn1-c1ccc(F)cc1)CC(=O)NC2=O | – | > 111 | inactive | – | – | – | –
43 | Nc1c2c(nn1-c1ccccn1)CC(=O)NC2=O | – | > 111 | inactive | – | – | – | –
44 | O=C1Cc2ccc(-c3ccc(O)cc3)cc2C(=O)N1 | – | 14 | inactive | – | – | – | –

Row | SMILES | IC50 [1] [µM] | IC50 [2] [µM] | inhibition [3] | Activity (Gallus gallus) | CC90 [4] [µM] | IC50 [5] [µM] | IC50 [6] [µM]
45 | O=C1Cc2cc(C(=O)O)ccc2C(=O)N1 | – | > 111 | inactive | – | – | – | –
46 | O=C1Cc2cc(Cc3ccccc3)ccc2C(=O)N1 | – | > 111 | inactive | – | – | – | –
47 | O=C1Cc2cccc(-c3cccc(O)c3)c2C(=O)N1 | – | 26 | inactive | – | – | – | –
48 | O=C1Cc2cc(-c3ccc(F)cc3F)ccc2C(=O)N1 | 5.5 | 4.5 | inactive | – | – | – | –
49 | O=C1Cc2cc(-c3ccc(Cl)cc3)ccc2C(=O)N1 | 4.5 | 6.4 | inactive | – | – | – | –
50 | O=C1Cc2c(cccc2-c2cccc([N+](=O)[O-])c2)C(=O)N1 | – | > 37 | inactive | – | – | – | –
51 | Nc1c2c(nn1-c1ccccc1)CC(=O)NC2=O | – | > 111 | inactive | – | – | – | –
52 | Nc1cccc(-c2ccc3c(c2)CC(=O)NC3=O)c1 | 55 | 42 | inactive | – | – | – | –
53 | O=C1Cc2cccc(-c3cccc([N+](=O)[O-])c3)c2C(=O)N1 | – | 19 | inactive | – | – | – | –
54 | O=C1Cc2cccc(I)c2C(=O)N1 | 2.6 | 7.5 | inactive | – | – | – | –
55 | Nc1cccc(-c2ccc3c(c2)C(=O)NC(=O)C3)c1 | – | > 111 | inactive | – | – | – | –
56 | O=C1Cc2cc(-c3cccc(Cl)c3)ccc2C(=O)N1 | 3.3 | 5.6 | inactive | – | – | – | –
57 | C=CC(=O)Nc1cccc(-c2ccc3c(c2)C(=O)NC(=O)C3)c1 | – | 11 | inactive | – | – | – | –
58 | O=C1Cc2cc(-c3cccc(Br)c3)ccc2C(=O)N1 | 6.5 | 8 | inactive | – | – | – | –
59 | COc1cccc(OC)c1-c1ccc2c(c1)CC(=O)NC2=O | – | > 37 | inactive | – | – | – | –
60 | O=C1Cc2ccc(-c3ccc(Br)cc3)cc2C(=O)N1 | – | 7.1 | inactive | – | – | – | –
61 | C=CC(=O)Nc1ccc(-c2ccc3c(c2)CC(=O)NC3=O)cc1 | – | 10 | inactive | – | – | – | –
62 | O=C1Cc2ccc(I)cc2C(=O)N1 | – | 9.8 | inactive | – | – | – | –
63 | Nc1ccc(-c2ccc3c(c2)CC(=O)NC3=O)cc1 | 40 | 36 | inactive | – | – | – | –
64 | COc1ccc(OC)c(-c2ccc3c(c2)CC(=O)NC3=O)c1 | – | 16 | inactive | – | – | – | –
